# Experimental data published in ChEMBL document CHEMBL2406919, “On the antibiotic and antifungal activity of pestalone, pestalachloride A, and structurally related compounds” (2013).
# Experiments:
# Format in all cases: functional
# [1] = Antifungal activity against Trametes versicolor after 3 to 5 days by photometric method
# Method in brief: (§1)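 Test compound in methanol with alkylaryl polyglycol ether emulsifier was dried in wells, then liquid potato dextrose medium with spores or mycelium of the test organism was added. Incubated 3−5 days shaking at 20 °C, 85% relative humidity. Growth was taken as the change in extinction at 620 nm before and after incubation. ED₅₀ (50% growth inhibition, ppm = μg/mL) came from a dose−response curve against untreated control.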
# Pseudomonas fluorescens = assay: Antifungal activity against Pseudomonas fluorescens after 3 to 5 days by photometric method; details: read-out: ED50 (the source's name); method in brief: as §1
# Aspergillus niger = assay: Antifungal activity against Aspergillus niger after 3 to 5 days by photometric method; details: read-out: ED50 (the source's name); method in brief: as §1
# Fusarium culmorum = assay: Antifungal activity against Fusarium culmorum after 3 to 5 days by photometric method; details: read-out: ED50 (the source's name); method in brief: as §1
# [2] = Antifungal activity against Ustilago avenae after 3 to 5 days by photometric method; method in brief: as §1
# [3] = Antifungal activity against Pyrenophora teres after 3 to 5 days by photometric method; method in brief: as §1
# [4] = Antifungal activity against Leptosphaeria nodorum after 3 to 5 days by photometric method; method in brief: as §1
# Botrytis cinerea = assay: Antifungal activity against Botrytis cinerea after 3 to 5 days by photometric method; details: read-out: ED50 (the source's name); method in brief: as §1
# Alternaria mali = assay: Antifungal activity against Alternaria mali after 3 to 5 days by photometric method; details: read-out: ED50 (the source's name); method in brief: as §1
# Pythium aphanidermatum = assay: Antifungal activity against Pythium aphanidermatum after 3 to 5 days by photometric method; details: read-out: ED50 (the source's name); method in brief: as §1
# Fusarium graminearum = assay: Antifungal activity against Gibberella zeae after 3 to 5 days by photometric method; details: read-out: ED50 (the source's name)
# Method in brief: (§2)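 Test compound in methanol with alkylaryl polyglycol ether emulsifier dried into wells. Liquid potato dextrose medium holding spores or mycelium of the fungus added. OD620 read before and after 3–5 days shaking at 20 °C, 85% relative humidity. ΔOD against untreated control fitted to a dose–response curve; ED50 (50% growth inhibition) given in ppm (μg/mL).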
# [5] = Antifungal activity against Phytophthora cryptogea after 3 to 5 days by photometric method; method in brief: as §1
# Pyricularia oryzae = assay: Antifungal activity against Pyricularia oryzae after 3 to 5 days by photometric method; details: read-out: ED50 (the source's name); method in brief: as §2
# Staphylococcus aureus [6] = assay: Antimicrobial activity against hospital acquired vancomycin-intermediate Staphylococcus aureus Mu50 after 24 hrs by microdilution method; details: Mu50, 24 h
# Method in brief: (§3)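 CLSI broth microdilution (M7-A6) with 2-fold serial compound dilutions in Mueller–Hinton broth. Inoculum 10⁵ cfu/mL. Strains came from NARSA, stored at −70 °C and revived on Mueller–Hinton agar days before testing. After 24 h at 37 °C, MIC read as the lowest concentration preventing visible growth. Vancomycin served as control.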
# Staphylococcus aureus [7] = assay: Antimicrobial activity against epidemic community acquired methicillin-resistant Staphylococcus aureus USA300 after 24 hrs by microdilution method; details: USA300, 24 h; method in brief: as §3
# Zymoseptoria tritici = assay: Antifungal activity against Septoria tritici after 3 to 5 days by photometric method; details: read-out: ED50 (the source's name); method in brief: as §1
# Phytophthora infestans = assay: Antifungal activity against Phytophthora infestans after 3 to 5 days by photometric method; details: read-out: ED50 (the source's name); method in brief: as §2
# Staphylococcus aureus [8] = assay: Antimicrobial activity against Staphylococcus aureus ATCC 29213 after 24 hrs by microdilution method; details: ATCC 29213, 24 h
# Method in brief: (§4)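 CLSI (M7-A6) broth microdilution with 2-fold serial compound dilutions in Mueller−Hinton broth. Inoculum was 10⁵ cfu/mL, with vancomycin as control. After 24 h at 37 °C, MIC was read as the lowest concentration inhibiting visible growth.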
# Staphylococcus aureus [9] = assay: Antimicrobial activity against community acquired Staphylococcus aureus MW2 after 24 hrs by microdilution method; details: MW2, 24 h; method in brief: as §4
# Staphylococcus aureus [10] = assay: Antimicrobial activity against methicillin-resistant Staphylococcus aureus LT-1334 after 24 hrs by microdilution method; details: LT-1334, 24 h
# Method in brief: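 Broth microdilution per CLSI with 2-fold serial compound dilutions. Growth and testing in half-concentrated Mueller–Hinton broth, inoculum 10⁵ cfu/mL. MIC read after 24 h at 37 °C as the lowest concentration inhibiting visible growth.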
# Staphylococcus aureus [11] = assay: Antimicrobial activity against Staphylococcus aureus SG511 after 24 hrs by broth microdilution method; details: SG511, 24 h
# Method in brief: (§5)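 CLSI broth microdilution with 2-fold serial compound dilutions in half-concentrated Mueller−Hinton broth. Inoculum was 10⁵ cfu/mL. After 24 h at 37 °C, MIC was read as the lowest concentration inhibiting visible growth.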
# Bacillus subtilis = assay: Antimicrobial activity against Bacillus subtilis 168 after 24 hrs by broth microdilution method; details: subsp. subtilis str. 168 ; method in brief: as §5
SMILES,ED50 [1],EC50 (Pseudomonas fluorescens),EC50 (Aspergillus niger),EC50 (Fusarium culmorum),ED50 [2],ED50 [3],ED50 [4],EC50 (Botrytis cinerea),EC50 (Alternaria mali),EC50 (Pythium aphanidermatum),EC50 (Fusarium graminearum),ED50 [5],EC50 (Pyricularia oryzae),MIC (Staphylococcus aureus [6]),MIC (Staphylococcus aureus [7]),EC50 (Zymoseptoria tritici),EC50 (Phytophthora infestans),MIC (Staphylococcus aureus [8]),further results
COc1cc(OC)c(CC=C(C)C)c(C(=O)c2c(O)c(Cl)c(C)c(Cl)c2OC)c1C=O,> 50 µg/mL,> 50 µg/mL,> 50 µg/mL,1.2 µg/mL,> 50 µg/mL,5.4 µg/mL,22.5 µg/mL,> 50 µg/mL,> 50 µg/mL,44.4 µg/mL,> 50 µg/mL,> 50 µg/mL,5 µg/mL,15 µg/mL,10 µg/mL,> 50 µg/mL,–,–,–
COc1c(Cl)c(C)c(Cl)c(O)c1C(=O)c1c(Br)c(O)cc(O)c1Br,> 50 µg/mL,> 50 µg/mL,> 50 µg/mL,0.014 µg/mL,> 50 µg/mL,> 50 µg/mL,> 50 µg/mL,> 50 µg/mL,> 50 µg/mL,–,> 50 µg/mL,> 50 µg/mL,> 50 µg/mL,30 µg/mL,30 µg/mL,> 50 µg/mL,> 50 µg/mL,–,–
COc1c(Cl)c(C)c(Cl)c(O)c1C(=O)c1cc(O)cc2c1CCC(C)(C)O2,–,–,–,–,–,–,–,–,–,–,–,–,–,7 µg/mL,7 µg/mL,–,–,–,–
COc1c(Cl)c(C)c(Cl)c(O)c1C1c2c(CC=C(C)C)c(O)cc(O)c2C(=O)N1Cc1ccccc1 (racemic),–,–,–,–,–,–,–,–,–,–,–,–,–,–,–,–,–,> 50 µg/mL,MIC (Staphylococcus aureus [9]): > 50 µg/mL
CN[C@H](CC(C)C)C(=O)N[C@H]1C(=O)N[C@@H](CC(N)=O)C(=O)N[C@H]2C(=O)N[C@H]3C(=O)N[C@H](C(=O)N[C@H](C(=O)O)c4cc(O)cc(O)c4-c4cc3ccc4O)[C@H](O)c3ccc(c(Cl)c3)Oc3cc2cc(c3O[C@@H]2O[C@H](CO)[C@@H](O)[C@H](O)[C@H]2O[C@H]2C[C@](C)(N)[C@H](O)[C@H](C)O2)Oc2ccc(cc2Cl)[C@H]1O [VANCOMYCIN],–,–,–,–,–,–,–,–,–,–,–,–,–,–,0.25 µg/mL,–,–,–,–
COc1c(Cl)c(C)c(Cl)c(O)c1C1OC(=O)c2c(O)cc(O)c(CC=C(C)C)c21 (racemic) [RAC-PESTALALACTONE],13.1 µg/mL,> 50 µg/mL,> 50 µg/mL,> 50 µg/mL,> 50 µg/mL,4.3 µg/mL,> 50 µg/mL,> 50 µg/mL,> 50 µg/mL,> 50 µg/mL,> 50 µg/mL,18.9 µg/mL,> 50 µg/mL,–,25 µg/mL,> 50 µg/mL,–,–,–
COc1c(Cl)c(C)c(Cl)c(O)c1C1NC(=O)c2c(O)cc(O)c(CC=C(C)C)c21 (racemic) [PESTALACHLORIDE A],> 50 µg/mL,> 50 µg/mL,> 50 µg/mL,31.9 µg/mL,> 50 µg/mL,33.1 µg/mL,> 50 µg/mL,> 50 µg/mL,> 50 µg/mL,> 50 µg/mL,> 50 µg/mL,> 50 µg/mL,> 50 µg/mL,–,–,> 50 µg/mL,> 50 µg/mL,10 µg/mL,MIC (Staphylococcus aureus [9]): 10 µg/mL
COc1c(Cl)c(C)c(Cl)c(O)c1C1c2c(CC=C(C)C)c(O)cc(O)c2C(=O)N1C (racemic),–,–,–,–,–,–,–,–,–,–,–,–,–,–,–,–,–,> 50 µg/mL,MIC (Staphylococcus aureus [9]): > 50 µg/mL
COc1cc(OC)c(CC=C(C)C)c(C(=O)c2c(OC)c(Cl)c(C)c(Cl)c2OC)c1Br,> 50 µg/mL,> 50 µg/mL,> 50 µg/mL,> 50 µg/mL,> 50 µg/mL,> 50 µg/mL,> 50 µg/mL,> 50 µg/mL,> 50 µg/mL,> 50 µg/mL,> 50 µg/mL,> 50 µg/mL,> 50 µg/mL,–,–,> 50 µg/mL,> 50 µg/mL,–,–
COc1c(Cl)c(C)c(Cl)c(O)c1C(=O)c1cc(O)cc(O)c1CC=C(C)C [DEFORMYL-PESTALONE],–,–,–,–,–,–,–,–,–,–,–,–,–,5 µg/mL,5 µg/mL,–,–,–,–
COc1c(Cl)c(C)c(Cl)c(O)c1C(=O)c1c(C=O)c(O)cc(O)c1CC=C(C)C [PESTALONE],> 50 µg/mL,> 50 µg/mL,> 50 µg/mL,0.12 µg/mL,> 50 µg/mL,2.2 µg/mL,22.4 µg/mL,> 50 µg/mL,22.4 µg/mL,> 50 µg/mL,> 50 µg/mL,33.9 µg/mL,28.6 µg/mL,10 µg/mL,10 µg/mL,26.7 µg/mL,> 50 µg/mL,16 µg/mL,MIC (Staphylococcus aureus [10]): 6.25 µg/mL; MIC (Staphylococcus aureus [11]): 3.1 µg/mL; MIC (Bacillus subtilis): 1.6 µg/mL
COc1cc(OC)c(Br)c(C(=O)c2c(OC)c(Cl)c(C)c(Cl)c2OC)c1Br,> 50 µg/mL,> 50 µg/mL,> 50 µg/mL,2.2 µg/mL,> 50 µg/mL,42 µg/mL,> 50 µg/mL,> 50 µg/mL,> 50 µg/mL,> 50 µg/mL,> 50 µg/mL,> 50 µg/mL,12.6 µg/mL,–,–,> 50 µg/mL,–,–,–
